This is a sample that favours compounds with a hit; in the whole collection about 5.1% have one here.
APP 5'UTR act: activators of APP 5'UTR luciferase reporter, primary screen, SH-SY5Y cells. SH-SY5Y APP 5'UTR luciferase reporter, luminescence; zero percent = DMSO vehicle wells. activation, % at 2 µM. AID 1276, 2008. 190,000 compounds, 1% hits;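 active = activation above a set limit, based on mean plus 3 SD of controls, cut at about 140% in these data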
NF-kB neuron act: activators of NF-kB expression in neurons, primary screen, cell-based, HTS | human neuronal cells, NF-kB reporter expression; active compounds read high | fold change at 12.5 µM | 190,000 compounds, 1.6% hits | AID 1239, 2008; in the data active = fold change above about 3.3
STAT3 activator: IL-6 driven STAT3 reporter potentiators, primary screen, U3A cells, luciferase, luminescence, MLSCN library; IL-6 STAT3-luciferase reporter; 100% = signal with IL-6 EC80 alone; AID 871, 2007; 190,000 compounds, 0.91% hits; activation (% of control), % at 5.6 µM;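 active = activation above the screen-wide mean of compound activation plus 3 SD, cut at about 130% in these data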;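 also: 0% = background luminescence of wells with medium and substrate only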
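system = STAT3-luciferase reporter U3A cells | reagent = IL-6 stimulus at 33 ng/mL final | timing = 1 h compound pre-exposure, 6 h IL-6 stimulation, 37 °C | measured by = luminescence | evaluation = % activation versus median of IL-6-stimulated wells | control set = IL-6-only wells as 100% reference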
STAT1 inh: STAT1 signaling inhibitors, primary screen, cell-based, HTS, luciferase reporter. NIH 3T3 STAT1-luciferase reporter, IFN-gamma, luminescence. inhibition, % at 5.5 µM. 200,000 compounds, 0.35% hits. AID 920, 2007;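 active = inhibition above a set limit, the mean inhibition across all tested compounds plus 3 SD, cut at about 34% in these data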;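 also: 0% = IFN-gamma with DMSO and 100% = IFN-gamma with 300 µM nifuroxazide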
STAT1 activator: STAT1 signaling activators, primary screen, cell-based, HTS, luciferase reporter. NIH 3T3 STAT1-luciferase reporter, IFN-gamma, luminescence; 100% = IFN-gamma alone, no compound. activation (% of control), % at 5.5 µM. 200,000 compounds, 2.6% hits. AID 932, 2007;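 active = activation above the screen-wide mean activation plus 3 SD, cut at about 130% in these data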;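 also: raw ratio to IFN-gamma control signal so 100% means no change and 0% no light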
STAT3 blocker: IL-6 driven STAT3 reporter inhibitors, primary screen, U3A cells, luciferase, luminescence, MLSCN library | IL-6 STAT3-luciferase reporter; host cell line lacks STAT1 | inhibition, % at 5.5 µM | 190,000 compounds, 0.89% hits;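 active = inhibition above the mean inhibition across all screened compounds plus 3 SD, cut at about 44% in these data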;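 also: 0% = DMSO only wells and 100% = 100 µM nifuroxazide control wells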
* marks the source's active call; other numbers are inactive results; · = no result shown.

SMILES	APP 5'UTR act	NF-kB neuron act	STAT3 activator	STAT1 inh	STAT1 activator	STAT3 blocker
COc1ccc(O)c(/C=N/n2c(-c3ccco3)csc2=Nc2cccnc2)c1	1	0.96	103	-4	104	-5
Cc1csc(NC(=O)CSc2nsc(SCC(=O)Nc3nc(C)cs3)c2C#N)n1	126	1.7	80	-35	132*	25
CSc1ccccc1C(=O)NCCSc1ccccc1	25	1.2	100	0	100	0
COC(=O)c1ccc(-c2ccc(F)cc2)nc1C	128	1.3	94	-36	132*	7
CCN(CC)CCn1c(NCc2cc(OC)ccc2OC)nc2ccccc21	1	0.77	102	0	97	1
O=c1c2c(-c3cccs3)csc2ncn1-n1cccc1	20	0.77	136*	-6	106	-40
Cc1noc(C)c1C(=O)Nc1ccc2c(c1)CCC2	0	1.3	96	-2	101	6
N#C/C(=C(/O)COC(=O)c1ccc(C#N)cc1)c1nc2ccccc2s1	-8	1.2	100	13	89	2
COc1ccc(OC)c(N/C(C)=C/C(=O)c2ccccc2)c1	77	1.1	107	-38	134*	-8
NC(=O)CC(NSc1ccccc1[N+](=O)[O-])C(=O)O (stereo not given)	-18	1.2	·	1	98	·
Clc1ncnc2c1oc1ccccc12	86	3.1	134*	-47	142*	-39
O=C(NCc1ccc(Cl)cc1)c1ccc(N2CCCC2=O)cc1	-13	1.4	91	-8	110	16
Cc1ccc(C)c(/C(O)=C2\C(=O)C(=O)N(CCCN3CCOCC3)C2c2cccnc2)c1 (stereo not given)	3	1.4	99	12	89	5
Cc1ccc(C2=NN3C(C2)c2ccccc2OC32C(=O)Nc3ccccc32)cc1 (stereo not given)	204*	8.7*	132	-8	107	-32
CN(CCc1ccccn1)C(=S)NC(=O)c1ccco1	2	1.1	104	1	99	0
Cc1cc(C2=NNC(=Nc3ccccc3)SC2)c(C)n1C	9	2.1	96	-44	142*	13
O=C(NC1=NCCS1)c1cccc(OC(F)F)c1	150*	4.1*	106	-40	140*	-2
Cc1ccc(-n2c(CNC(=O)c3cccs3)nnc2SCC(=O)NO)cc1	-2	1.7	84	3	96	27
CCOC(=O)c1cc(-c2ccc(C)cc2)nc2nc(SC)[nH]c(=O)c12	3	4*	85	1	99	16
O=C(Nc1cc2nn(-c3ccccc3)nc2cc1Cl)c1ccco1	25	1.7	145*	-36	133*	-43
COC(=O)c1ccc(NC(=O)CN(c2ccc(OC)cc2)S(C)(=O)=O)cc1	20	2.8	122	-37	134*	-24
Cc1ccc(-n2nc(C)c3c2OC(N)=C(C#N)C3c2ccncc2)cc1 (stereo not given)	14	1.1	125	12	90	-25
O=C(c1cc([N+](=O)[O-])cc([N+](=O)[O-])c1)N1CCOCC1	-6	1.2	104	0	100	1
CC(=O)N(C)c1ccc(NC(=S)Nc2ccccc2)cc1	17	0.94	106	5	94	3
Cc1nonc1C(=O)N/N=C/c1cc2c(cc1Br)OCO2	3	1.5	133*	-22	119	-33
O=C(OCc1nnc(-c2ccc(Cl)cc2)o1)C12CC3CC(CC(O)(C3)C1)C2	53	1.1	117	-40	138*	-20
O=c1oc2ccccc2cc1-c1csc(Cc2nc(-c3ccc(Cl)cc3)cs2)n1	5	1.2	100	-2	102	0
CCCCCCCOc1ccc(OC(=O)c2ccncc2)cc1	-3	8.6*	81	-1	97	23
COc1ccccc1N1C(=O)C2C(c3ccc(F)cc3)NN(C(=O)c3ccc(C)cc3)C2C1=O (stereo not given)	-12	0.95	106	-14	110	-6
